An excerpt weighted towards active compounds, which were near 4.4% of everything screened.
NR3A LBD binder: binders of NR3A ligand-binding domain, primary screen, biophysical, differential scanning fluorimetry, uHTS | Glutamate receptor ionotropic, NMDA 3A (GRIN3A) ligand-binding domain | NR3A LBD differential scanning fluorimetry, Tm shift; 0% = protein alone, 100% = glycine-bound protein | Tm shift relative to glycine control, % at 25 µM | 2.5% of 340,000 active | AID 1259313, 2017;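 active = melting temperature shift of at least 10% of the positive control shift, at one fixed dose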
MPTP block: mitochondrial permeability transition pore inhibitors, primary screen, biochemical, isolated mouse mitochondria, absorbance; inhibition, % at 10 µM; AID 602449, 2012; Ca2+ swelling absorbance, 30 min; 1.4% of 360,000 active;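 active = inhibition of 50% or more, scaled per plate between neutral and stimulator controls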;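 also: 0% = DMSO wells given calcium and 100% = 1 mM EGTA wells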
EBI2 antag: EBI2 receptor antagonists, beta-arrestin recruitment, primary screen, cell-based, luminescence, 7a,25-OHC stimulation, uHTS; inhibition, % at 5 µM; 7a,25-OHC stimulated; G-protein coupled receptor 183 (Homo sapiens), P32249; 0.81% of 360,000 active; in the data active = inhibition above about 38%;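 also: enzyme fragment complementation signal reports receptor beta-arrestin coupling in cells; 0% = agonist plus DMSO wells and 100% = wells without agonist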
Target sequence (P32249 whole entry, looked up, the tested form may be a part): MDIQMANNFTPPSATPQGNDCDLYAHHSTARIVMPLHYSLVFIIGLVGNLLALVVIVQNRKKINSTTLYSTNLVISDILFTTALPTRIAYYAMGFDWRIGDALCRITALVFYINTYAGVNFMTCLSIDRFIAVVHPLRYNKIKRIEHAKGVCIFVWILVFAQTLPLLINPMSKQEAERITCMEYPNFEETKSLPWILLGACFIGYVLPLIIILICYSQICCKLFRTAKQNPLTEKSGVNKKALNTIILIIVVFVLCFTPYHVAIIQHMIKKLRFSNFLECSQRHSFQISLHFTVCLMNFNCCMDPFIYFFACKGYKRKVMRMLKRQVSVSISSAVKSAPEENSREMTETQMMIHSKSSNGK
SENP1 inh: human SENP1 catalytic domain inhibitors, primary screen, biochemical, FRET, uHTS; Sentrin-specific protease 1 (Homo sapiens), Q9P0U3; recombinant SENP1 catalytic domain, CyPet-SUMO1-YPet FRET cleavage; inhibition, % at 10 µM; 0.21% of 360,000 active; AID 624204, 2012;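 active = inhibition at least 30% at 10 µM, raw YFP signal under a set limit, fluorescence ratio 0.5 to 1.5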;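 also: 0% = enzyme with DMSO and 100% = no enzyme wells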
Target sequence (Q9P0U3 419-644 limits assumed): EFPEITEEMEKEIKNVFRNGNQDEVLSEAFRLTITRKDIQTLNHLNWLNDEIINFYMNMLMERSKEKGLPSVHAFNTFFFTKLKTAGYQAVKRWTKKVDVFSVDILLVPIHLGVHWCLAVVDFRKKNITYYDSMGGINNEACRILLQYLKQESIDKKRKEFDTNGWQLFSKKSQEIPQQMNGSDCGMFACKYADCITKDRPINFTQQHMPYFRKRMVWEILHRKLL
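Material – human SENP1 catalytic domain · Input – SENP1 enzyme, 20 pM final · Compound dosing – single concentration of 10 µM compound, 0.5% DMSO final · Timing – enzyme reaction for 50 min at room temperature, dark · Measured by – FRET fluorescence in CFP and YFP emission channels · Control set – no-enzyme wells low, DMSO-plus-enzyme wells high control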
* marks the source's active call; other numbers are inactive results; / = no result shown.

SMILES | NR3A LBD binder | MPTP block | EBI2 antag | SENP1 inh
O=C(Nc1ccc(NC(=O)c2cccs2)cc1)c1ccccc1 | 16* | 0 | -7 | -1
O=C(NCCCCc1ccccc1)c1ccccc1Br | 0 | 2 | -9 | 0
CC1=NNC(=O)/C1=C\c1cn(-c2ccccc2)nc1-c1ccc(F)cc1 | 1 | -5 | 86* | 0
O=C(CSc1nnc(Nc2ccccc2)s1)Nc1cccc(S(=O)(=O)N2CCCCC2)c1 | 16* | 10 | -4 | 1
COc1ccc(C(=O)Nc2ccc3c(c2)Cc2ccccc2-3)cc1 | 17* | 2 | 6 | 2
O=C(NC(Cc1ccccc1)C(=O)O)/C(=C/c1ccccc1)NC(=O)c1ccccc1 (stereo unspecified) | 14* | 2 | -10 | 0
COc1ccc(CN(CCC(C)C)S(=O)(=O)c2ccccc2Br)cc1 | 4 | -1 | 16 | 2
Cc1ccc(Nc2nc(C)cs2)cc1 | 26* | 0 | -20 | -1
CCOc1ccc(C(=O)Nc2cc(-c3nc4ccccc4[nH]3)ccc2Cl)cc1[N+](=O)[O-] | 9 | 12 | 3 | 4
Oc1ccc(/C=N/Nc2ccc(C(F)(F)F)cn2)cc1 | 26* | 4 | 13 | -15
CC(=O)c1cccc(NC(=S)N2c3ccccc3CC2C)c1 (stereo unspecified) | -2 | 0 | -2 | 3
CC1(c2ccc(Cl)cc2)NC(=O)N(CC(=O)N2CCCC2)C1=O (stereo unspecified) | 11* | 0 | -4 | 0
COc1cccc(CNC(=O)C2CCN(S(=O)(=O)N3CCCCC3)CC2)c1 | 13* | 0 | 3 | 1
O=C(NCCCN1CCOCC1)c1ccc(Sc2cccc(Cl)c2)c([N+](=O)[O-])c1 | 19* | 3 | 3 | 3
COc1ccccc1OCCNC(=O)CNC(=O)c1ccc(C(C)(C)C)cc1 | -2 | 1 | 9 | 1
CCN1C(=O)C(CC(=O)Nc2ccccc2Cl)N(NC(=O)c2cccc(F)c2)C1=S (stereo unspecified) | -2 | 0 | 13 | 1
COc1ccc(N2CCN(C(=O)c3ccc(-c4ccccc4)cc3)CC2)cc1 | -1 | 4 | 36 | -1
Cc1ccccc1-n1nc2c(c1NC(=O)c1ccc3c(c1)OCO3)CS(=O)(=O)C2 | -1 | 0 | -6 | 2
CC(=O)c1ccc(NC(=O)Nc2ccccc2)cc1 | 27* | 40 | 3 | 3
Cc1cc[n+](-c2[nH]c(=O)sc2/C=N/N=C(\[O-])c2ccccc2)cc1C | -1 | -1 | 1 | 40*
Cc1ccccc1OCc1nc(-c2ccccc2)no1 | 2 | 0 | 9 | -2
CSc1nc(O)c(/C=C2\C=Nc3ccccc32)[nH]1 | 3 | 0 | 6 | -128
Cc1cccc(NS(=O)(=O)c2cc([N+](=O)[O-])ccc2C)n1 | -2 | -2 | 5 | 1
C/C(=N/NS(=O)(=O)c1cc(C)ccc1C)c1c[nH]c2ccccc12 | 29* | 4 | -3 | 2
Cc1ccc(NC(=O)c2cc(S(=O)(=O)N3CCc4ccccc43)cn2C)cc1 | -4 | 1 | 22 | 0
SMILES | NR3A LBD binder | MPTP block | EBI2 antag | SENP1 inh
O=C(c1ccccc1Cl)N1CCN(C(=O)C2CCCO2)CC1 (stereo unspecified) | -1 | 0 | -2 | 2
CN(CCc1ccccc1)C(=O)c1ccc(NC(=O)Cc2cccc(NC(=O)C3CCN(S(=O)(=O)c4cccc([N+](=O)[O-])c4)CC3)c2)cc1 | 10* | 0 | -3 | 0
Cc1cccc(NC(=O)NNC(=O)c2sccc2-n2cccc2)c1 | 13* | 0 | 2 | 3
COc1ccc(-c2noc(N(C)CC(=O)Nc3cccc(C(F)(F)F)c3)n2)cc1 | 10* | 4 | 6 | 0
COc1ccc(CCC(=O)Nc2ccc(-c3noc(-c4ccc(OC)c(OC)c4)n3)cc2)cc1 | 1 | 1 | -13 | 2
COc1ccc(-c2ccc(C(=O)Nc3cc(OC)c(OC)c(OC)c3)c3occc23)c(C)c1 | / | 2 | 10 | 1
O=C(Cn1cnc([N+](=O)[O-])n1)N/N=C/c1cc(Cl)ccc1O | -2 | 1 | 7 | -5
CCOc1ccc(N(CC(=O)NC2CCCCC2)C(=O)CCC(=O)Nc2cc(C)ccn2)cc1 | -1 | -1 | 4 | 1
COc1ccc(NC(=O)CSc2nc3nc(-c4cccs4)cc(C(F)(F)F)c3c(=O)[nH]2)c(OC)c1 | 1 | 23 | 6 | -18
COc1cc(C(=O)COC(=O)c2ccc3c(c2)OCCO3)cc(OC)c1OC | / | -1 | 0 | 1
CCOC(=O)Nc1cccc(Nc2ccccc2)c1 | 27* | 3 | -5 | -3
O/C(=C\c1nc2ccccc2nc1/C=C(\O)c1ccccc1)c1ccccc1 | 22* | 4 | 37 | -27
COc1cc(OC)cc(C(=O)N[C@H](C(=O)Nc2c(C)n(C)n(-c3ccccc3)c2=O)C(C)C)c1 | -3 | -1 | 3 | 0
O=C(NCc1ccccc1Br)c1cccs1 | / | 0 | -6 | -1
COc1ccc(Nc2nc(-c3ccccc3)c(C(=O)Nc3cccnc3)s2)cc1 | 19* | 2 | 13 | -16
Cc1onc(-c2ccccc2Cl)c1C(=O)OCC(=O)c1ccc[nH]1 | 0 | 0 | 1 | 1
CN(CCc1ccccc1)C(=O)c1ccc(NC(=O)Cc2ccc(NC(=O)C3CCN(S(=O)(=O)c4cccc([N+](=O)[O-])c4)CC3)cc2)cc1 | 7 | 0 | -13 | 2
Cc1ccc(NC(=O)c2nc[nH]c2C(=O)NC2CCN(C(=O)OC(C)(C)C)CC2)cc1 | 23* | 0 | -7 | 1
O=C(N/N=C/c1ccc(OC(F)F)cc1)c1ccc(CSc2nc3ccccc3[nH]2)cc1 | 26* | 12 | 25 | 1
CCOc1ccc(C(NC(=O)/C=C/c2ccco2)c2ccc(OC)c(OC)c2)cc1 (stereo unspecified) | 10* | 1 | 1 | -2
O=C(Nc1nc2ccccc2s1)C1CC(=O)N(c2ccc(Br)cc2)C1 (stereo unspecified) | 16* | 21 | 2 | 1
Cc1ccccc1OCCC(=O)N1CCN(S(=O)(=O)c2ccc(F)cc2)CC1 | -3 | 0 | 29 | 0
CC1=C(C(=O)NC2CCC(C)CC2)C2(CCC(C)CC2)OC1=O (stereo unspecified) | 14* | 0 | -11 | 3
CC(C)(C)NC(=O)C(c1ccc(-c2ccccc2)cc1)N(C[C@H]1CC[C@@H]([C@@H]2CC[C@H](CO)O2)O1)C(=O)c1ccc(-c2ccccc2)cc1 (stereo partly specified) | 30* | -1 | 10 | 0
CCCNC(=O)C1(C)CCCN(C(=O)C2(c3ccc(Cl)cc3)CCCC2)C1 (stereo unspecified) | / | 1 | 8 | -1
CCNC(=S)N(CCc1ccc(S(N)(=O)=O)cc1)C1CC(=O)N(c2ccccc2)C1=O (stereo unspecified) | -3 | -2 | 6 | 2
COC(=O)c1ccc2c(c1)SC1=C(CCCC1=O)N2 | 0 | 0 | -10 | 43*
CC(=O)c1cccc(Nc2nc(-c3ccccc3)cs2)c1 | 32* | 0 | 28 | 2
CC(NS(=O)(=O)c1cccc(Cl)c1)C(=O)Nc1ccc(-c2nc3ccccc3s2)cc1 (stereo unspecified) | 30* | 4 | 23 | -11

Bioassay records deposited in PubChem by Sanford-Burnham Center for Chemical Genomics.
